Source: ChEMBL document CHEMBL1123269, “Synthesis and antitumor activity of certain 3-beta-D-ribofuranosyl-1,2,4-triazolo[3,4-f]-1,2,4-triazines related to formycin prepared via ring closure of a 1,2,4-triazine precursor” (1986)
pIC50: −log10 of the molar value.

Tests used:
Assay type in all cases: functional
L1210 [1] = test: Concentration that produced 50% inhibition of L1210 leukemia tumor cell growth was determined; conditions: Mus musculus, read-out: ID50 (the source's name)
Outline: (§1)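 L1210 murine lymphocytic leukemia cells, mycoplasma-free, grown in suspension in RPMI-1640 with 10% fetal bovine serum and 20 mM Hepes. Inoculum 5 × 10⁴ cells/mL with compound at 0.1–100 μM final (0.5-log steps), in triplicate. Incubated 48 h at 37 °C, humidified 5% CO₂. Growth was measured by Coulter count as % of untreated control, or of a matched Me₂SO control. ID₅₀ was read from the %-control vs concentration plot.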

CCRF-CEM [2] = test: Concentration that produced 50% inhibition of CCRF-CEM leukemia tumor cell growth was determined; conditions: Homo sapiens, read-out: ID50 (the source's name)
Outline: (§2)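 Assay in CCRF-CEM human T-lymphoblastic leukemia cells (mycoplasma-free; suspension in RPMI-1640, 10% fetal bovine serum, 20 mM Hepes). Seeded at 5 × 10⁴ cells/mL with compound at 0.1–100 μM final in 0.5-log steps, triplicate, for 92 h at 37 °C in humidified 5% CO₂. Electronic cell count gave growth as % of control (Me₂SO-matched where relevant). ID₅₀ was taken from the plot.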

[3] = Concentration that produced 50% inhibition of WIL2 leukemia tumor cell growth was determined; conditions: Homo sapiens, read-out: ID50 (the source's name)
Outline: (§3)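 WIL2 human B-lymphoblastic leukemia cells were kept mycoplasma-free in suspension culture in RPMI-1640 with 10% fetal bovine serum and 20 mM Hepes. Triplicate wells held 5 × 10⁴ cells/mL and compound at 0.1–100 μM final (0.5-log dilutions), for 72 h at 37 °C in 5% CO₂. Coulter cell counts gave growth as % of untreated or Me₂SO-matched controls. ID₅₀ came from the concentration plot.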

CCRF-CEM [4] = test: Concentration that produced 50% inhibition of CCRF-CEM leukemia tumor cell growth was determined at 100 uM; conditions: Homo sapiens; outline: as §2
L1210 [5] = test: Concentration that produced 50% inhibition of L1210 leukemia tumor cell growth was determined at 100 uM; conditions: Mus musculus; outline: as §1
[6] = Concentration that produced 50% inhibition of WIL2 leukemia tumor cell growth was determined at 100 uM; conditions: Homo sapiens; outline: as §3

| Compound | pIC50 (L1210 [1]) | pIC50 (CCRF-CEM [2]) | pIC50 [3] | inhibition at 100 µM (CCRF-CEM [4]) [%] | inhibition at 100 µM (L1210 [5]) [%] | inhibition at 100 µM [6] [%] |
| --- | --- | --- | --- | --- | --- | --- |
| O=C1N=CN=C2C([C@@H]3O[C@H](CO)[C@@H](O)[C@H]3O)=NNC12 (stereo partly drawn) | 4.50 | 5.08 | 5.12 |  |  |  |
| Nc1nn2c([C@@H]3O[C@H](CO)[C@@H](O)[C@H]3O)nnc2c(=S)[nH]1 |  | 4.17 |  |  |  |  |
| O=c1[nH]cnn2c([C@@H]3O[C@H](CO)[C@@H](O)[C@H]3O)nnc12 | 5.15 |  | 4.82 |  |  |  |
| Nc1ncnn2c([C@@H]3O[C@H](CO)[C@@H](O)[C@H]3O)nnc12 | 5.20 | 5.30 | 5.14 |  |  |  |
| Nc1nc(N)c2nnc([C@@H]3O[C@H](CO)[C@@H](O)[C@H]3O)n2n1 | 4.79 | 4.35 | 4.34 |  |  |  |
| Nc1nn2c([C@@H]3O[C@H](CO)[C@@H](O)[C@H]3O)nnc2c(=O)[nH]1 |  |  |  | 30 | 47 | 35 |
| Nc1ncnc2c([C@@H]3O[C@H](CO)[C@@H](O)[C@H]3O)[nH]nc12 [FORMYCIN] | 4.56 | 5.21 | 5.21 |  |  |  |
